Reference: publication PMC9789792 (Inorganic chemistry, 2022)
Where two headings read alike, the source gives them in different places.

Tests used:
SadX [1] = format: biochemical; conditions: for Km: KM for salt; for Km / kcat: hydroxylation of 1a (1 mM) to give 1b by 0.5 μM SadX, varying [salt]; for Kinetic behaviour of 1b formation as a function of salt concentration: saturating 1a (1 mM), SadX
Fe(II) center in SadX = assay: UV-vis titration of anion binding; conditions: SadX-His/Fe(II)/αKG, 100 mM HEPES pH 7.5
Method in brief: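 Anaerobic (N₂ glovebox, degassed buffer): SadX-His (0.51 mM, 0.5 μmol) plus FeSO₄ (0.375 μmol) in 100 mM HEPES pH 7.5, 23 °C, quartz cuvette. αKG (5 μmol) added, then anion salt (10–200 mM stocks). Spectra 350–800 nm, dilution-corrected. Difference spectra taken versus initial SadX-His/Fe(II) and zeroed at 800 nm. λmax absorbances fitted to single-site saturation binding for KD.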

SadX [2] = assay: Steady state kinetic analysis of SadX with varying concentrations of 1a; format: biochemical
SadX [3] = assay: SadX activity assay: conversion of 1a in the presence of salts; format: biochemical; conditions: 10 μM SadX, 1 mM 1a, 50 mM salt, overnight, room temperature

Row | Compound | Km (SadX [1]) | kcat (SadX [1]) | Kd (Fe(II) center in SadX; Blue-shifted Absorbance) | Kd (Fe(II) center in SadX; Red-shifted Absorbance) | Fold improved kcat/KM relative to that in the absence of salt (SadX [2]; SadX, hydroxylation of 1a) | Conversion of 1a (to 1b) (SadX [3]) | Kinetic behaviour of 1b formation as a function of salt concentration (SadX [1]) | Fold by which hydroxylation kcat/KM exceeds WT SadA (SadX [2]; SadX, hydroxylation of 1a) | kcat (SadX [2]; azidation of 1a by SadX to give 1eN3, varying [1a])
1 | [Cs+].[F-] [CsF] | 12000 µM | 0.357 s⁻¹ | 460 µM | 450 µM | 16 fold |  |  |  | 
2 | N#C[O-].[Na+] [cyanate] |  |  |  |  |  | high conversion |  |  | 
3 | CC(=O)O [acetate] |  |  |  |  |  | low conversion |  |  | 
4 | O=C[O-].[Na+] [NaOC(O)H] | 450 µM | 0.122 s⁻¹ | 530 µM | 470 µM |  |  |  |  | 
5 | [N-]=[N+]=[N-].[Na+] [NaN3] | 14 µM | 0.953 s⁻¹ | 2650 µM | 600 µM |  |  | exhibit saturation kinetics | 12 fold | 8.72 10^−3 s^−1
6 | F[P-](F)(F)(F)(F)F.[NH4+] [NH4PF6] |  |  |  |  |  | trace conversion | does not follow Michaelis Menten kinetics |  | 
7 | [Cl-].[Na+] [NaCl] | 4160 µM | 0.197 s⁻¹ | 600 µM | 490 µM |  |  | exhibit saturation kinetics |  | 
8 | bromide |  |  |  |  |  | significantly lower conversion |  |  | 
